Data published in ChEMBL document CHEMBL1129305, “Drug delivery systems. 2. Camptothecin 20-O-poly(ethylene glycol) ester transport forms” (J Med Chem, 1996).

Legend:
[1] = Half life in human plasma at 37 degree C; type: ADME, organism-based
In short: (§1)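 Ester incubated at 37 °C in rat or human plasma. Half-life recorded as disappearance of the transport form, with release of parent drug also followed over time. Runs done in duplicate, with SD ±10%.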

Mus musculus [2] = test: Ratio between mean time to death of treated versus control (survivors at 40 days) at a dose of 16 mg/kg of camptothecin, mice dosed days 1-5; type: functional
In short: (§2)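 Mice bearing P388 leukemia dosed ip on days 1–5 to a total of 16 mg/kg camptothecin equivalents, given as aqueous solution or lipid suspension. Groups were 10–20 mice against untreated controls, with survivors counted at 40 days. Read-outs were mean time to death, T/C and ILS = (T/C−1)×100, compared by Student t test assuming equal variances.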

[3] = Half life in PBS buffer (pH 7.4) at 37 degree C; type: ADME
In short: (§3)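 Hydrolysis run at 37 °C in PBS, pH 5.6 or pH 7.4 as stated in the line. Half-life is the time for loss of the ester. Runs done in duplicate, with SD ±10%.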

Mus musculus [4] = test: Percentage of increased life expectancies (ILS) of mice at a dose of 16 mg/kg camptothecin; ILS = (T/C-1) X 100; type: functional; in short: as §2
[5] = Half life in rat plasma at 37 degree C; type: ADME, organism-based; in short: as §1
Mus musculus [6] = test: Mean time to death at a dose of 16 mg/kg of camptothecin, mice dosed days 1-5; type: ADME, organism-based; design: dose 16 mg/kg; conditions: in vivo; in short: as §2
[7] = Half life in PBS buffer (pH 5.6) at 37 degree C; type: ADME; in short: as §3
[8] = Half life in PBS buffer (pH 7.4) at 37 degree C (DMSO employed as cosolvent); type: ADME; conditions: PBS buffer with DMSO as cosolvent
In short: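 Hydrolysis run at 37 °C in PBS pH 7.4 with DMSO as cosolvent. Half-life recorded in duplicate, with SD ±10%.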

Compound	half-life [1]	T/C (Mus musculus [2])	half-life [3]	ILS at 16 mg/kg (Mus musculus [4])	half-life [5]	Mean time to death (Mus musculus [6])	half-life [7]	half-life [8]
CC[C@@]1(OC(=O)CN)C(=O)OCc2c1cc1n(c2=O)Cc2cc3ccccc3nc2-1.O=C(O)C(F)(F)F	0.25 h	1.64	3.5 h	64%	0.5 h	21.7 days	16 h	
CC[C@@]1(OC(C)=O)C(=O)OCc2c1cc1n(c2=O)Cc2cc3ccccc3nc2-1								> 72 h
CC[C@@]1(O)C(=O)OCc2c1cc1n(c2=O)Cc2cc3ccccc3nc2-1 [CAMPTOTHECIN]		2.93		193%		38.7 days		
